Shown are actives, neighbours in structure and some others; about 1.2% of the full set was active somewhere.
FXIIa inh 1536 – blocks human coagulation factor XIIa protease activity; purified FXIIa, Boc-QGR-AMC fluorogenic substrate, 2 h; P00748; 220,000 tested, 0.3% active; inhibition, % at 5 µM; AID 800; in the data active = inhibition above about 40%
S1P3 antag – antagonists of human S1P3 receptor; Q99500; CHO S1P3 NFAT-BLA reporter, FRET fluorescence, antagonist mode; inhibition, % at 4.98 µM; 170,000 tested, 0.27% active; AID 485;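 active = inhibition above the plate cutoff, the mean inhibition of test wells on that plate plus 3 SD, cut at about 28% in these data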;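 also: cells challenged with S1P at its EC80 of 0.8 µM; blue over green emission ratio from cleaved BLA substrate after 4 h stimulation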
Target sequence (Q99500 whole entry, looked up): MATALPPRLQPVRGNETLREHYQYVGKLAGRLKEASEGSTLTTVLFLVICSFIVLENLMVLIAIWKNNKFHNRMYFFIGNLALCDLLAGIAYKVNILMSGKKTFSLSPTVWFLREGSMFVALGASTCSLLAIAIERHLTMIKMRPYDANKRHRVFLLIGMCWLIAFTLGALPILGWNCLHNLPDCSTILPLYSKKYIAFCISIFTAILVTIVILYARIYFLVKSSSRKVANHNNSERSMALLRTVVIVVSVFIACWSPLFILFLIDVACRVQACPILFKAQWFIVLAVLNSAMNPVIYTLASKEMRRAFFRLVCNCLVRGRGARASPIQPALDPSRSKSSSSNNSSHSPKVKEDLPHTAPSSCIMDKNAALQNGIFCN
Thrombin inh – blocks human thrombin protease activity | alpha-thrombin, Boc-VPR-AMC fluorogenic substrate cleavage | inhibition, % at 5 µM | 220,000 tested, 0.26% active;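 active = inhibition at or above 40%; inactive = inhibition below 40%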
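Material: Human alpha-thrombin protein | Buffer or medium: pH 7.5 Tris-saline with Tween 20 | Reagent: Boc-VPR-AMC substrate, 15 µM final | Schedule: Reaction at ambient temperature | Detection: AMC fluorescence at 355 nm excitation and 460 nm emission | Evaluation: Percent inhibition scaled between no-compound controls and no-enzyme blanks | Controls: no-compound enzyme wells and no-enzyme blanks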
FXIa inh – inhibitors of human coagulation factor XIa | purified FXIa, Boc-Glu-Ala-Arg-AMC fluorogenic substrate | P03951 | 220,000 tested, 0.14% active | inhibition, % at 5 µM | AID 798;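 active = inhibition of at least 40%; inactive = inhibition below 40%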;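 also: fluorescence of freed AMC excited at 355 nm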
hK5 inh – inhibitors of human kallikrein 5 | recombinant hK5, fluorogenic AMC substrate cleavage | inhibition, % at 5 µM | 210,000 tested, 0.59% active | AID 873;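 active = inhibition of 40% or more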
Target sequence (Q9Y337 67-293 limits assumed): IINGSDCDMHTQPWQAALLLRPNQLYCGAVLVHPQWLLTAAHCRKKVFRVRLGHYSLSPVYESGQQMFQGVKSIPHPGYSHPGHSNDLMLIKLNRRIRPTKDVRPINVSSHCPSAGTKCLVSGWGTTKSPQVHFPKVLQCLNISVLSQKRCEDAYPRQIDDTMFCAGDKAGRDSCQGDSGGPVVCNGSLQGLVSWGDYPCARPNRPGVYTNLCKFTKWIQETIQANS
DTT redox prof – compounds producing H2O2 with reducing agent – biochemical, NIH compound library profiling, artefact control for MLSCN library redox annotation, primary screen; DTT-dependent redox cycling H2O2, phenol red/HRP absorbance; 100% = 100 µM peroxide control, 0% = buffer; activation, % at 10 µM; 200,000 tested, 0.03% active; AID 878;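 active = activation of at least 50% relative to the plate's high and low controls in the primary single-dose screen; inactive = activation below 50%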;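 also: compound incubated with DTT at 0.8 mM final as the reducing agent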
Numbers stand for hits; i = inactive; nt = no result given.

SMILES	FXIIa inh 1536	S1P3 antag	Thrombin inh	FXIa inh	hK5 inh	DTT redox prof
CCOc1ccc(NC(=O)CCN2CCN(S(=O)(=O)c3ccc(Cl)cc3)CC2)cc1	i	nt	i	i	55	i
CCOC(=O)C(=CNc1cccc(C)c1C)C(=O)OCC	i	nt	45	i	i	i
CCOC(=O)c1cc2sc(C)cc2n1C(C)C(=O)OCC (stereo not drawn)	i	76	i	i	i	i
CCN(CC)C(=O)CCSc1nnc(-c2ccco2)o1	i	i	i	i	i	i
COc1cc(C(=O)O/N=C2/C=CC(=O)C(C)=C2C)cc(OC)c1OC	i	nt	i	i	i	i
S=C(NCCCN1CCOCC1)Nc1ccc(Cl)cc1	i	i	i	i	i	i
COc1cc(C(=O)Nc2ccc3c(c2)OCCO3)ccc1OC(F)F	i	i	i	i	i	i
COc1cc(C(=O)Nc2ccc3c(c2)OCCO3)ccc1OC(C)C	i	i	i	i	63	i
Cc1cc(C)c2nc(-c3ccccn3)cc(C(=O)Nc3cc(C)on3)c2c1	i	54	i	i	i	i
COC(=O)c1c(NC(=O)COC(=O)Cn2cnc3ccccc32)sc(C)c1C	i	i	i	44	i	i
CC(C)(C)NC(=O)c1cccc(NC(=O)c2ccc(NC(=O)c3ccco3)cc2)c1	i	i	i	i	i	i
CCOc1ccc(N(CC(=O)Nc2ccc3c(c2)OCCO3)S(=O)(=O)c2c(C)noc2C)cc1	41	i	i	i	i	i
C#Cc1ccc(C(=O)Nc2ccc(N3CCC(C)CC3)c(C(N)=O)c2)cc1	i	i	i	i	i	i
Cc1ccc(S(=O)(=O)/N=C/c2ccco2)cc1	i	i	104	i	87	i
Cc1cnc(C(=O)N2CCN(c3ccc(C(F)(F)F)cn3)CC2)cn1	i	i	i	i	i	nt
Cn1cc(C=O)c2cc(F)ccc21	i	i	i	i	i	i
CCOC(=O)c1c(C)[nH]c(C)c1C(=O)COC(=O)/C=C/c1cccc(F)c1	i	i	i	i	52	i
Cc1[nH]c2ccccc2c1C(=O)COC(=O)Cn1cnc2ccccc21	i	i	i	i	i	i
CCc1cccc(C)c1NC(=S)N(CCCN1CCOCC1)Cc1cccnc1	i	i	i	i	i	i
S=C(Nc1ccc2nccnc2c1)N1CCOCC1	i	i	i	i	i	i
N#Cc1ccccc1S(=O)(=O)c1ccccc1C(=O)Nc1ccccc1	i	i	i	i	i	i
Cc1nc(=O)c(-c2ccccc2)c(C)n1CC1CCCO1 (stereo not drawn)	i	i	i	i	74	i
CCN(CC)S(=O)(=O)c1cccc(NC(=O)CN2C(=O)c3ccc([N+](=O)[O-])cc3C2=O)c1	i	i	i	i	i	i
C/C(Cc1ccccc1)=N\NC(=O)CNC(=O)/C=C\c1ccccc1	i	i	i	51	113	nt
Oc1ccc(/C=N/N2CCN(C3c4ccccc4-c4ccccc43)CC2)c(O)c1	i	i	i	48	i	i
SMILES	FXIIa inh 1536	S1P3 antag	Thrombin inh	FXIa inh	hK5 inh	DTT redox prof
O=C(COc1ccc(Br)cc1)Nc1nc(-c2cccnc2)cs1	i	i	i	i	i	nt
CNc1nc(OC)nc(N2CCOCC2)n1	i	66	i	i	i	i
O=C(NN1C(=O)c2ccccc2C1=O)c1ccncc1	i	i	i	i	i	i
COc1ccc(-n2nc(C(=O)NCC(=O)NCC3COc4ccccc4O3)c3ccccc3c2=O)cc1 (stereo not drawn)	i	i	i	i	i	i
CN(CC(=O)Nc1cccc2ccccc12)C(=O)c1cccc(S(=O)(=O)N(C)C)c1	i	i	i	i	i	nt
O=C(CCN1C(=O)c2ccc([N+](=O)[O-])cc2C1=O)Nc1ccc(O)cc1C(=O)O	i	i	i	i	i	i
Cc1cccc(N(CC(=O)Nc2cccnc2)S(C)(=O)=O)c1	i	i	i	i	i	nt
COc1ccc(C2C(C(C)=O)=C(O)C(=O)N2c2nccs2)cc1OC (stereo not drawn)	50	i	i	i	57	i
Cc1ccc(S(=O)(=O)Nc2c(C)[nH]c(=O)[nH]c2=O)cc1C	i	i	i	i	i	i
CCc1ccccc1NC(=O)c1nnn(CC(=O)Nc2cccc(C)c2)c1N	i	i	i	i	43	i
COc1ccc(-c2cc3nc(-c4ccccc4)cc(N4CCC5(CC4)OCCO5)n3n2)cc1	i	54	i	i	i	i
O=C(CN1C(=O)NC2(CCCCC2)C1=O)NCc1ccc2c(c1)OCO2	i	i	i	i	i	i
COc1cccc(OC)c1CN1CCCC(C(=O)c2ccccc2SC)C1 (stereo not drawn)	i	i	i	i	i	i
COc1cc(NC(=O)c2cc3nc(C4CC4)cc(C(F)(F)F)n3n2)c(OC)cc1Cl	46	nt	i	i	i	i
CCOc1ccc(NC(=O)C(C)O)c(NS(=O)(=O)c2ccc(CCNC(C)=O)cc2)c1 (stereo not drawn)	i	i	104	i	79	i
CCN(CC)CCCOC(=O)c1ccc(OC)cc1O	i	i	i	i	i	i
Cc1cc(C(=O)Nc2c(F)c(F)c(F)c(F)c2F)n(-c2ccccc2)n1	i	i	i	i	i	i
O=c1c(Cc2c(F)cccc2Cl)c(O)ccn1CCc1ccccn1	i	i	i	i	i	i
C/C(Cc1ccccc1)=N\NC(=O)CNC(=O)c1ccc(Cl)cc1Cl	86	i	i	i	78	nt
N#Cc1nc(-c2ccccc2F)oc1NCc1ccccc1	i	i	i	i	42	i
C=CCNc1ncnc2c1cnn2-c1ccc(C)cc1C	i	i	i	i	i	i
O=c1oc(-c2cccnc2)nc2ccccc12	i	i	82	i	i	i
CCOc1ccc(N(CC(=O)Nc2cc(C)ccc2C)S(=O)(=O)c2c(C)[nH]c(=O)[nH]c2=O)cc1	100	i	i	i	i	nt
CS(=O)(=O)N1N=C(c2cccs2)CC1c1ccccc1F (stereo not drawn)	i	i	i	i	i	i
Cc1onc(-c2c(Cl)cccc2Cl)c1C(=O)Nc1nc(C(C)(C)C)cs1	i	i	i	i	i	nt
SMILES	FXIIa inh 1536	S1P3 antag	Thrombin inh	FXIa inh	hK5 inh	DTT redox prof
CCSc1ccccc1C(=O)NCCCn1ccnc1	i	i	i	i	43	i
C=CCn1c(SCc2c(C)noc2C)nc2cc(C(=O)O)ccc2c1=O	i	i	46.1	i	i	i
CC(=O)Nc1ccc(NC(=O)CSc2nnc(C)c(=O)[nH]2)cc1	i	i	i	i	i	i
O=C(c1cc(COc2ccc3ncccc3c2)on1)N1CCC(O)CC1	i	i	i	i	i	i
Cc1ccc(C(=O)N2N=C(CC(C)C)CC2(O)C(F)(F)F)o1 (stereo not drawn)	i	i	i	i	i	i
O=C1CCC(C(=O)Nc2cccc3ccccc23)N1 (stereo not drawn)	i	i	104	i	62	i
Cc1cc(C)c2sc(N)nc2c1	i	i	i	i	i	i

Compound activity deposited in PubChem by several laboratories.
